The record followed here is ChEMBL document CHEMBL3612023, “Synthesis and in vitro characterization of novel fluorinated derivatives of the TSPO 18 kDa ligand SSR180575” (Eur J Med Chem, 2015).

The logD is the decadic logarithm of the distribution of all forms, ionised or not, between an organic phase and buffer at a given pH. The low end stands for lower lipophilicity, the high end for higher lipophilicity.

The first series in a line: Biotransformation in CD1 mouse liver microsomes at 5 uM measured at 20 mins by HPLC/ESI-MS/MS analysis. Type of series: ADME. To be noted: read-out: Drug metabolism. Summed up: (§1)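 Hepatic microsomes (male CD1 mouse, male Sprague-Dawley rat, or pooled human) at 1 mg/mL protein with 1 mg/mL BSA; substrate 5 µM. Reference sample held 0 min without cofactor; test sample run 20 min with 1 mM NADPH. Reaction quenched with 1 volume ACN, proteins spun out, supernatant analysed by HPLC/ESI-MS/MS in positive SIR. % biotransformation = (1 − area B/area A) × 100.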
For `COc1ccc(-n2nc(CC(=O)N(C)C)c3c4ccc(Cl)cc4n(C)c3c2=O)cc1`, the metabolised at 20 min, 5 µM was determined as 22%.

Take `CN(C)C(=O)Cc1nn(-c2ccc(OCCF)cc2)c(=O)c2c1c1ccc(Cl)cc1n2C`: the metabolised at 20 min, 5 µM came out at 0%.

Take `CN(C)C(=O)Cc1nn(-c2ccc(OCCCF)cc2)c(=O)c2c1c1ccc(Cl)cc1n2C`: the metabolised at 20 min, 5 µM came to 4%.

In the case of `CN(C)C(=O)Cc1nn(-c2ccc(OCCCCF)cc2)c(=O)c2c1c1ccc(Cl)cc1n2C`, the metabolised at 20 min, 5 µM turned out to be 1%.

For `CN(C)C(=O)Cc1nn(-c2ccc(OC/C=C/CF)cc2)c(=O)c2c1c1ccc(Cl)cc1n2C`, the metabolised at 20 min, 5 µM turned out to be 53%.

In the case of `CN(C)C(=O)Cc1nn(-c2ccc(OCC#CCF)cc2)c(=O)c2c1c1ccc(Cl)cc1n2C`, the metabolised at 20 min, 5 µM turned out to be 42%.

As to `CN(C)C(=O)Cc1nn(-c2ccc(OCCOCCF)cc2)c(=O)c2c1c1ccc(Cl)cc1n2C`, the metabolised at 20 min, 5 µM is 17%.

For the compound `CN(C)C(=O)Cc1nn(-c2ccc(OCCOCCOCCF)cc2)c(=O)c2c1c1ccc(Cl)cc1n2C`, the metabolised at 20 min, 5 µM stood at 69%.

With `CN(C)C(=O)Cc1nn(-c2ccccc2)c(=O)c2c1c1ccc(Cl)cc1n2CCF`, the metabolised at 20 min, 5 µM worked out at 5%.

For the compound `CN(C)C(=O)Cc1nn(-c2ccccc2)c(=O)c2c1c1ccc(Cl)cc1n2C/C=C/CF`, the metabolised at 20 min, 5 µM is 31%.

Turning to `CN(C)C(=O)Cc1nn(-c2ccccc2)c(=O)c2c1c1ccc(Cl)cc1n2CC#CCF`, the metabolised at 20 min, 5 µM worked out at 39%.

Take `CN(C)C(=O)Cc1nn(-c2ccccc2)c(=O)c2c1c1ccc(Cl)cc1n2C`: the metabolised at 20 min, 5 µM amounted to 21%.

Another series in a line: Biotransformation in human liver microsomes at 5 uM measured at 20 mins by HPLC/ESI-MS/MS analysis. To be noted: read-out: Drug metabolism. The series is classed as ADME. Summed up: as §1
On the technique in general: Liver microsomes are vesicles of endoplasmic reticulum, rich in cytochrome P450 enzymes.
Take `COc1ccc(-n2nc(CC(=O)N(C)C)c3c4ccc(Cl)cc4n(C)c3c2=O)cc1`: the metabolised at 20 min, 5 µM is 22%.

For the compound `CN(C)C(=O)Cc1nn(-c2ccc(OCCF)cc2)c(=O)c2c1c1ccc(Cl)cc1n2C`, the metabolised at 20 min, 5 µM was determined as 0%.

With `CN(C)C(=O)Cc1nn(-c2ccc(OCCCF)cc2)c(=O)c2c1c1ccc(Cl)cc1n2C`, the metabolised at 20 min, 5 µM worked out at 4%.

Turning to `CN(C)C(=O)Cc1nn(-c2ccc(OCCCCF)cc2)c(=O)c2c1c1ccc(Cl)cc1n2C`, the metabolised at 20 min, 5 µM is 16%.

As for `CN(C)C(=O)Cc1nn(-c2ccc(OC/C=C/CF)cc2)c(=O)c2c1c1ccc(Cl)cc1n2C`, the metabolised at 20 min, 5 µM worked out at 76%.

For `CN(C)C(=O)Cc1nn(-c2ccc(OCC#CCF)cc2)c(=O)c2c1c1ccc(Cl)cc1n2C`, the metabolised at 20 min, 5 µM was 47%.

For `CN(C)C(=O)Cc1nn(-c2ccc(OCCOCCF)cc2)c(=O)c2c1c1ccc(Cl)cc1n2C`, the metabolised at 20 min, 5 µM was 17%.

In the case of `CN(C)C(=O)Cc1nn(-c2ccc(OCCOCCOCCF)cc2)c(=O)c2c1c1ccc(Cl)cc1n2C`, the metabolised at 20 min, 5 µM was 81%.

For the compound `CN(C)C(=O)Cc1nn(-c2ccccc2)c(=O)c2c1c1ccc(Cl)cc1n2CCF`, the metabolised at 20 min, 5 µM was determined as 19%.

Turning to `CN(C)C(=O)Cc1nn(-c2ccccc2)c(=O)c2c1c1ccc(Cl)cc1n2C/C=C/CF`, the metabolised at 20 min, 5 µM was 38%.

In the case of `CN(C)C(=O)Cc1nn(-c2ccccc2)c(=O)c2c1c1ccc(Cl)cc1n2CC#CCF`, the metabolised at 20 min, 5 µM was 30%.

Turning to `CN(C)C(=O)Cc1nn(-c2ccccc2)c(=O)c2c1c1ccc(Cl)cc1n2C`, the metabolised at 20 min, 5 µM turned out to be 10%.

The nature of another series: n-octanol/buffer partition coefficient, log D of the compound at pH 7.4 by HPLC method.
Conditions: not given
Type of series: physicochemical.
Compound `COc1ccc(-n2nc(CC(=O)N(C)C)c3c4ccc(Cl)cc4n(C)c3c2=O)cc1` registered a logD of 3.01.

In turn, `CN(C)C(=O)Cc1nn(-c2ccc(OCCF)cc2)c(=O)c2c1c1ccc(Cl)cc1n2C` displayed a logD of 3.12.

On to `CN(C)C(=O)Cc1nn(-c2ccc(OCCCF)cc2)c(=O)c2c1c1ccc(Cl)cc1n2C`, for which the logD came out at 3.48.

For `CN(C)C(=O)Cc1nn(-c2ccc(OCCCCF)cc2)c(=O)c2c1c1ccc(Cl)cc1n2C`, the logD turned out to be 3.75.

Compound `CN(C)C(=O)Cc1nn(-c2ccc(OC/C=C/CF)cc2)c(=O)c2c1c1ccc(Cl)cc1n2C` displayed a logD of 3.62.

Take `CN(C)C(=O)Cc1nn(-c2ccc(OCC#CCF)cc2)c(=O)c2c1c1ccc(Cl)cc1n2C`: the logD worked out at 3.54.

`CN(C)C(=O)Cc1nn(-c2ccc(OCCOCCF)cc2)c(=O)c2c1c1ccc(Cl)cc1n2C` displayed a logD of 3.11.

Compound `CN(C)C(=O)Cc1nn(-c2ccc(OCCOCCOCCF)cc2)c(=O)c2c1c1ccc(Cl)cc1n2C` displayed a logD of 3.08.

For the compound `CN(C)C(=O)Cc1nn(-c2ccccc2)c(=O)c2c1c1ccc(Cl)cc1n2CCF`, the logD was found to be 3.09.

Compound `CN(C)C(=O)Cc1nn(-c2ccccc2)c(=O)c2c1c1ccc(Cl)cc1n2CCCF` returned a logD of 3.38.

As for `CN(C)C(=O)Cc1nn(-c2ccccc2)c(=O)c2c1c1ccc(Cl)cc1n2CCCCF`, the log distribution coefficient (logD) was 3.66.

On to `CN(C)C(=O)Cc1nn(-c2ccccc2)c(=O)c2c1c1ccc(Cl)cc1n2C/C=C/CF`, for which the log distribution coefficient (logD) came out at 3.48.

`CN(C)C(=O)Cc1nn(-c2ccccc2)c(=O)c2c1c1ccc(Cl)cc1n2CC#CCF` returned a log distribution coefficient (logD) of 3.44.

For the compound `CN(C)C(=O)Cc1nn(-c2ccccc2)c(=O)c2c1c1ccc(Cl)cc1n2CCOCCF`, the pH-dependent lipophilicity (logD) turned out to be 3.2.

Compound `CN(C)C(=O)Cc1nn(-c2ccccc2)c(=O)c2c1c1ccc(Cl)cc1n2CCOCCOCCF` returned a logD of 3.19.

Compound `CN(C)C(=O)Cc1nn(-c2ccccc2)c(=O)c2c1c1ccc(Cl)cc1n2C` displayed a logD of 2.97.

Another series is described as follows: Biotransformation in Sprague-Dawley rat liver microsomes at 5 uM measured at 20 mins by HPLC/ESI-MS/MS analysis. Type of series: ADME. To be noted: read-out: Drug metabolism. Summed up:
as §1
Consider `COc1ccc(-n2nc(CC(=O)N(C)C)c3c4ccc(Cl)cc4n(C)c3c2=O)cc1`, for which the metabolised at 20 min, 5 µM was 4%.

On to `CN(C)C(=O)Cc1nn(-c2ccc(OCCF)cc2)c(=O)c2c1c1ccc(Cl)cc1n2C`, for which the metabolised at 20 min, 5 µM is 2%.

Consider `CN(C)C(=O)Cc1nn(-c2ccc(OCCCF)cc2)c(=O)c2c1c1ccc(Cl)cc1n2C`, for which the metabolised at 20 min, 5 µM was 3%.

Take `CN(C)C(=O)Cc1nn(-c2ccc(OCCCCF)cc2)c(=O)c2c1c1ccc(Cl)cc1n2C`: the metabolised at 20 min, 5 µM came to 13%.

Consider `CN(C)C(=O)Cc1nn(-c2ccc(OC/C=C/CF)cc2)c(=O)c2c1c1ccc(Cl)cc1n2C`, for which the metabolised at 20 min, 5 µM turned out to be 41%.

In the case of `CN(C)C(=O)Cc1nn(-c2ccc(OCC#CCF)cc2)c(=O)c2c1c1ccc(Cl)cc1n2C`, the metabolised at 20 min, 5 µM is 25%.

Regarding `CN(C)C(=O)Cc1nn(-c2ccc(OCCOCCF)cc2)c(=O)c2c1c1ccc(Cl)cc1n2C`, the metabolised at 20 min, 5 µM turned out to be 11%.

`CN(C)C(=O)Cc1nn(-c2ccc(OCCOCCOCCF)cc2)c(=O)c2c1c1ccc(Cl)cc1n2C`: the metabolised at 20 min, 5 µM turned out to be 52%.

On to `CN(C)C(=O)Cc1nn(-c2ccccc2)c(=O)c2c1c1ccc(Cl)cc1n2CCF`, for which the metabolised at 20 min, 5 µM was determined as 14%.

On to `CN(C)C(=O)Cc1nn(-c2ccccc2)c(=O)c2c1c1ccc(Cl)cc1n2C/C=C/CF`, for which the metabolised at 20 min, 5 µM was 44%.

With `CN(C)C(=O)Cc1nn(-c2ccccc2)c(=O)c2c1c1ccc(Cl)cc1n2CC#CCF`, the metabolised at 20 min, 5 µM is 26%.

For `CN(C)C(=O)Cc1nn(-c2ccccc2)c(=O)c2c1c1ccc(Cl)cc1n2C`, the metabolised at 20 min, 5 µM was determined as 14%.
